The text below walks through data of ChEMBL document CHEMBL1122858, “N-(1,3,4,6,7,12b-hexahydro-2H-benzo[b]furo[2,3-a]quinolizin -2-yl)-N- methyl-2-hydroxyethane-sulfonamide: a potent and selective alpha 2-adrenoceptor antagonist” (J Med Chem, 1985).

The structures appear in SMILES notation.

The target in test [1] is T1, Alpha-1A adrenergic receptor (Bos taurus, UniProt P18130).
T1 sequence (P18130 whole entry): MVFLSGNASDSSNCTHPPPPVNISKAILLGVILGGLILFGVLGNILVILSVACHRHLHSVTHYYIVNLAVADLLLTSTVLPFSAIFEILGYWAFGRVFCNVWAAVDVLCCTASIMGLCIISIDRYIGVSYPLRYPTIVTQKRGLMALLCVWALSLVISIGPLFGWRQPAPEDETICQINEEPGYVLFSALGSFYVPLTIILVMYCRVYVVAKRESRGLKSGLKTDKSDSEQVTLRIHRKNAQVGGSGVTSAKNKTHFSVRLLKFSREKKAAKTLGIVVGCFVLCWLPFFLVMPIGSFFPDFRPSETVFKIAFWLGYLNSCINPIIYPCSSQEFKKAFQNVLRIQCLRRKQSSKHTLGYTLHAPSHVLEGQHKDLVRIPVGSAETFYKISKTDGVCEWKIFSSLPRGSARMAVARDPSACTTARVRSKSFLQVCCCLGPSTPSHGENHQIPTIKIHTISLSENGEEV
Briefly: Evaluated for its ability to displace [3H]prazosin from alpha-1-Adrenoceptor of calf cerebral cortex. The test is classed as tissue-based.

In test [2] the target is T2, Alpha-2A adrenergic receptor (Bos taurus, UniProt Q28838).
T2 sequence (Q28838 whole entry): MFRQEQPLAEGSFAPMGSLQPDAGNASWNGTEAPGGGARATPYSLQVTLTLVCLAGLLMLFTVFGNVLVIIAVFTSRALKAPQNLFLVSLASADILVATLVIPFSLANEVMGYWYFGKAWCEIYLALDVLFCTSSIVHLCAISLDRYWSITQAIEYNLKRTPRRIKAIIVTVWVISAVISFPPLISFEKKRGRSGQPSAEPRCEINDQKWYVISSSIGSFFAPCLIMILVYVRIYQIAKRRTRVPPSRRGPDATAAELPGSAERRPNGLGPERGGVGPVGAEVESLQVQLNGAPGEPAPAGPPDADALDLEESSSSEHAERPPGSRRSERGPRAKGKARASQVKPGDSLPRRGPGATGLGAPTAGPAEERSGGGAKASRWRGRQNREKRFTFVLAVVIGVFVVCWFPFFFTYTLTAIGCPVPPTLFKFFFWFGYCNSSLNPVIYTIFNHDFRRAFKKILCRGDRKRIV
The test can be described thus: Evaluated for its ability to displace [3H]clonidine from alpha-2 adrenergic receptor of calf cerebral cortex. The test is classed as tissue-based.

For test [3], the species on record is Rattus norvegicus. The test can be described thus: Tested for antagonism of methoxamine in the field-stimulated rat vas deferens. The test is classed as functional. As to conditions: read-out: pA2 (converted). Summed up:
(§1)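 Isolated, field-stimulated rat vas deferens. Clonidine probes presynaptic α2-adrenoceptors and methoxamine probes postsynaptic α1-adrenoceptors. pA2 and slope come from Schild plots using at least three antagonist concentrations and four tissues per concentration. Values are means ± SD.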

The target of test [4] is T3, Adrenergic receptor alpha-2 (Rattus norvegicus, UniProt P22086+P19328+P22909).
T3 sequence (P22086 whole entry): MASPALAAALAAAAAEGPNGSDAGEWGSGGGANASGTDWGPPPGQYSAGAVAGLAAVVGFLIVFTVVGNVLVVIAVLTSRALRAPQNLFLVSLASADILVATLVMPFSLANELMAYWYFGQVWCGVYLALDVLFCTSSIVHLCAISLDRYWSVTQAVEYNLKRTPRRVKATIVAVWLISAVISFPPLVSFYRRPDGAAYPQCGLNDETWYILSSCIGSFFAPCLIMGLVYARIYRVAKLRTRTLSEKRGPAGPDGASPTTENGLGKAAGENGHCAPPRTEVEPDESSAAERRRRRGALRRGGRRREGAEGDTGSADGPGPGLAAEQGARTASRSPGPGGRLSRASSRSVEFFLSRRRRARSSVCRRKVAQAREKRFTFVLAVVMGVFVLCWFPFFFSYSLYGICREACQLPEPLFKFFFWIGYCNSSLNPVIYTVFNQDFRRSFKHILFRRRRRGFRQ
T3 sequence (P19328 whole entry): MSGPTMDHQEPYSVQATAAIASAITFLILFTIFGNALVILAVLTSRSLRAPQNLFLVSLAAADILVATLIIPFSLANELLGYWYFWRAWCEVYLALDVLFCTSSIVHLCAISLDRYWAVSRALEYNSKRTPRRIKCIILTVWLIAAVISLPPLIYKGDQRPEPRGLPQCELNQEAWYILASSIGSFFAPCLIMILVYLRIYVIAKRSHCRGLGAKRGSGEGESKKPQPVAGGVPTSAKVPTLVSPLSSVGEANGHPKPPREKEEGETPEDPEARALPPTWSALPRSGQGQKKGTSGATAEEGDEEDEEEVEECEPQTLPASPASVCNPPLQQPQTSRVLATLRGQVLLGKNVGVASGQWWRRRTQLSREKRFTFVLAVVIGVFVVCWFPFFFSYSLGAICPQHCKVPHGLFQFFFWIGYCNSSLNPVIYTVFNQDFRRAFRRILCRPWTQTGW
T3 sequence (P22909 whole entry): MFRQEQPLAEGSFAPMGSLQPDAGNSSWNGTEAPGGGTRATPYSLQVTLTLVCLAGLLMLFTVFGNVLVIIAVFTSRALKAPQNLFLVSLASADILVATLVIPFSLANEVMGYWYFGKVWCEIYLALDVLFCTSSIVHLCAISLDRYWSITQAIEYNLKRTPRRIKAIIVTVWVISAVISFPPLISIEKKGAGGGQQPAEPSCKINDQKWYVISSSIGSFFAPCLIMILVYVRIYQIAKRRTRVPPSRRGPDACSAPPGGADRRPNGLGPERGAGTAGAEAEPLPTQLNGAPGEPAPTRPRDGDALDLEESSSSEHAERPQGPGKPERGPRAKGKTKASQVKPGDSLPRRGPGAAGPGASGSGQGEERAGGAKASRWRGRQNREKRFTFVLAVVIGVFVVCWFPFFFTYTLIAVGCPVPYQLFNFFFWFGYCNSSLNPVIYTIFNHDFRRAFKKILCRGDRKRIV
The test can be described thus: Evaluated for its ability to displace [3H]rauwolscine from alpha-2 adrenergic receptor of rat cerebral cortex. The test is classed as tissue-based.

The species named for test [5] is Rattus norvegicus. Briefly: Tested for antagonism of clonidine in the field-stimulated rat vas deferens. The test is classed as functional. The conditions noted are these: read-out: pA2 (converted). The essentials: as §1
For test [6], the system named is Rattus norvegicus. The test can be described thus: Tested for reversal of clonidine-induced mydriasis in the rat administered intravenously. The test is classed as functional. The conditions noted are these: iv. The essentials: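 In rats, clonidine-induced mydriasis from activation of central postsynaptic α2-adrenoceptors is established first. Test agents are then scored for reversing it, as a read-out of blood-brain barrier penetration and central α2 antagonism.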

On to `CN(C1CCN2CCc3c(oc4ccccc34)C2C1)S(=O)(=O)CCO` (stereo unspecified), for which the Ki in test [1] is 210 nM; in test [2], 1.36 nM; in test [4] it was 1.6 nM. Moreover, the Kb in the test filed under Rattus norvegicus [3] was 102 nM; in the test filed under Rattus norvegicus [5] it was 1.7 nM. Further, the ED50 with Rattus norvegicus [6] is 0.0435 mg/kg.

Regarding `CN([C@H]1CCN2CCc3c(oc4ccccc34)[C@H]2C1)S(=O)(=O)CCO`, the inhibition constant (Ki) was 8000 nM in test [1], 100 nM in test [2] and 190 nM in test [4]. Moreover, the values for the Kb in the test filed under Rattus norvegicus [3] and in the test listed under Rattus norvegicus [5] were 2510 nM and 39.8 nM, respectively. The 50% effective dose (ED50) in the test on Rattus norvegicus [6] turned out to be 5.41 mg/kg.

With `COC(=O)[C@@H]1[C@H]2C[C@H]3c4[nH]c5ccccc5c4CCN3C[C@@H]2CC[C@@H]1O` [YOHIMBINE], the values for the Kb in the test listed under Rattus norvegicus [3] and in the test listed under Rattus norvegicus [5] were 302 nM and 22.4 nM, respectively. For the same compound, the ED50 with Rattus norvegicus [6] was determined as 1.04 mg/kg.

Regarding `CN([C@@H]1CCN2CCc3c(oc4ccccc34)[C@@H]2C1)S(=O)(=O)CCO`, the Ki in test [1] was determined as 110 nM; in test [2] it was 0.77 nM; in test [4], 1.1 nM. The Kb in the test listed under Rattus norvegicus [3] is 34.7 nM; in the test listed under Rattus norvegicus [5] it was 0.794 nM. In the test with Rattus norvegicus [6], the ED50 was 0.0346 mg/kg.
